For 24 molecules, IC50 results are on record in ChEMBL document CHEMBL3992570, “Integrated Platform for Expedited Synthesis-Purification-Testing of Small Molecule Libraries” (ACS Med Chem Lett, 2017).

For test [1], the target named is T1, Polycomb protein EED (Homo sapiens, UniProt O75530). As to the kind of experiment: Inhibition of pyrrolidine inhibitor-based oregon-green probe binding to GST-tagged EED (unknown origin) after 1 hr by assay explorer integrated LanthaScreen TR-FRET assay. An outline of the steps:
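On the integrated platform, HPLC fractions were quantified by charged aerosol detection (calibrated with ketoprofen) and dissolved in DMSO to 10 mM stocks. An 11-point, 3-fold serial dilution followed. 50 nL of each dilution was pin-transferred into 10 µL assay buffer (0.5% DMSO final) and incubated 1 h at 25 °C. TR-FRET was read on EnVision, and activity was obtained by curve fitting.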
(Time-resolved FRET reads energy transfer from a long-lived donor to a nearby acceptor.)

Test [2] has as its target T1, Polycomb protein EED. As to the kind of experiment: Inhibition of pyrrolidine inhibitor-based oregon-green probe binding to GST-tagged EED (unknown origin) after 1 hr by LanthaScreen TR-FRET assay. In outline:
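Compounds were made, purified and tested conventionally as separate steps, under the same assay conditions as the integrated run. Compound in DMSO was added to assay buffer (0.5% DMSO final) and incubated 1 h at 25 °C. The TR-FRET signal was read on a plate reader, and activity was derived by curve fitting.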

T1 sequence (O75530 whole entry): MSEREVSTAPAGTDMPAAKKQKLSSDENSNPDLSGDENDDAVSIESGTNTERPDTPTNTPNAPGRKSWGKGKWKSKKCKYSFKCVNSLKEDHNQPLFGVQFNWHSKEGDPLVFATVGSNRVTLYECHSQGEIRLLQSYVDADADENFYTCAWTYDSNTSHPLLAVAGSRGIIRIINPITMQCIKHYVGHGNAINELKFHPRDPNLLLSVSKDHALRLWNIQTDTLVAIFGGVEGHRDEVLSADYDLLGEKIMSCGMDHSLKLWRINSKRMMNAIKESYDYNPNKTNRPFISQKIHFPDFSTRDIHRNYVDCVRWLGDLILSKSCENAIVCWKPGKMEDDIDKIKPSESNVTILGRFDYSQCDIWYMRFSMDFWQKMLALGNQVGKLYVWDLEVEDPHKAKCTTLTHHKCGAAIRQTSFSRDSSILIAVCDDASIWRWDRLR

The term IC50 denotes the concentration at which inhibition is half-maximal. For the molecule `CC(=O)NC1CCN(c2ccc([C@H]3CN(Cc4c(C)cccc4F)C[C@@H]3N(C)C)cc2)CC1`, the IC50 in test [1] was 0.04 µM; in test [2], 0.16 µM. The like results for `Cc1cccc(F)c1CN1C[C@H](c2ccc(N3CCn4ccnc4C3)cc2)[C@@H](N(C)C)C1` were, in that order, 0.07 µM and 0.1 µM. The like results for `Cc1cc([C@H]2CN(Cc3c(C)cccc3F)C[C@@H]2N(C)C)ccc1C(=O)Nc1cccnc1` were, in that order, 0.08 µM and 0.1 µM. On to `Cc1ccc(N2CCN(c3ccc([C@H]4CN(Cc5c(C)cccc5F)C[C@@H]4N(C)C)cc3)CC2)cc1`, for which the IC50 in test [1] was found to be 0.15 µM; in test [2] it was 0.22 µM.

Take `Cc1cccc(F)c1CN1C[C@H](c2ccc(N3CCN(c4ccccc4)CC3)cc2)[C@@H](N(C)C)C1`: the IC50 turned out to be 0.05 µM in test [1] and 0.09 µM in test [2].

Consider `Cc1cccc(F)c1CN1C[C@H](c2ccc(N3CCC(N(C)C)CC3)cc2)[C@@H](N(C)C)C1`, for which the IC50 was 0.04 µM in test [1] and 0.1 µM in test [2]. In the case of `Cc1cccc(F)c1CN1C[C@H](c2ccc(N3CCN(c4ccccc4S(C)(=O)=O)CC3)cc2)[C@@H](N(C)C)C1`, the results for the IC50 in test [1] and in test [2] were 0.07 µM and 0.19 µM, respectively.

`Cc1cc([C@H]2CN(Cc3c(C)cccc3F)C[C@@H]2N(C)C)ccc1C(=O)NCc1ccncc1`: the IC50 in test [1] amounted to 0.07 µM; in test [2] it was 0.11 µM. The like results for `Cc1cccc(F)c1CN1C[C@H](c2ccc(N3CCN(c4ccncc4)CC3)cc2)[C@@H](N(C)C)C1` were, in that order, 0.01 µM and 0.01 µM. The matching figures for `Cc1cc([C@H]2CN(Cc3c(C)cccc3F)C[C@@H]2N(C)C)ccc1C(=O)NCc1ccccn1`: 0.07 µM and 0.08 µM. The like results for `Cc1cc([C@H]2CN(Cc3c(C)cccc3F)C[C@@H]2N(C)C)ccc1C(=O)N(C)C` were, in that order, 0.11 µM and 0.18 µM.

Take `Cc1cc([C@H]2CN(Cc3c(C)cccc3F)C[C@@H]2N(C)C)ccc1C(=O)N1CCN(CCO)CC1`: the IC50 in test [1] was found to be 0.27 µM; in test [2], 0.38 µM. The matching figures for `Cc1ccc(S(=O)(=O)N2CCN(c3ccc([C@H]4CN(Cc5c(C)cccc5F)C[C@@H]4N(C)C)cc3)CC2)cc1`: 0.05 µM and 0.08 µM.

Regarding `Cc1cccc(F)c1CN1C[C@H](c2ccc(N3CCN(S(=O)(=O)c4cccc(F)c4)CC3)cc2)[C@@H](N(C)C)C1`, the IC50 in test [1] came out at 0.04 µM; in test [2], 0.05 µM.

With `CC(=O)N[C@H]1CCN(c2ccc([C@H]3CN(Cc4c(C)cccc4F)C[C@@H]3N(C)C)cc2)C1`, the IC50 was 0.09 µM in test [1] and 0.24 µM in test [2]. As to `CC(=O)N[C@@H]1CCN(c2ccc([C@H]3CN(Cc4c(C)cccc4F)C[C@@H]3N(C)C)cc2)C1`, the IC50 in test [1] is 0.16 µM. In other words, the sub-micromolar range.

Take `CCN(CC)C(=O)c1ccc([C@H]2CN(Cc3c(C)cccc3F)C[C@@H]2N(C)C)cc1C`: the IC50 came out at 0.1 µM in test [1] and 0.25 µM in test [2].

On to `Cc1cccc(F)c1CN1C[C@H](c2ccc(N3CCC(N4CCOCC4)CC3)cc2)[C@@H](N(C)C)C1`, for which the IC50 in test [1] turned out to be 0.04 µM; in test [2], 0.06 µM. The like results for `Cc1cccc(F)c1CN1C[C@H](c2ccc(N3CCC(C#N)CC3)cc2)[C@@H](N(C)C)C1` were, in that order, 0.07 µM and 0.14 µM. The matching figures for `Cc1cccc(F)c1CN1C[C@H](c2ccc(N3CCC(C)CC3)cc2)[C@@H](N(C)C)C1`: 0.04 µM and 0.14 µM. Consider `Cc1cccc(F)c1CN1C[C@H](c2ccc(N(C)C3CCN(C)CC3)cc2)[C@@H](N(C)C)C1`, for which the IC50 is 0.09 µM in test [1] and 0.35 µM in test [2]. The like results for `Cc1cc([C@H]2CN(Cc3c(C)cccc3F)C[C@@H]2N(C)C)ccc1C(=O)NCCN(C)C` were, in that order, 0.08 µM and 0.15 µM. The matching figures for `Cc1cccc(F)c1CN1C[C@H](c2ccc(N3CCN(c4nccs4)CC3)cc2)[C@@H](N(C)C)C1`: 0.03 µM and 0.04 µM. The like results for `Cc1cc([C@H]2CN(Cc3c(C)cccc3F)C[C@@H]2N(C)C)ccc1C(=O)N1CCN(C)CC1` were, in that order, 0.26 µM and 0.48 µM.
